Rows were chosen to be rich in hits. Some 1.8% of all compounds tested hit in one or more screens of this group.
core dimer inh: blocks dimerization of HCV core protein; TR-FRET GST/Flag-core106 dimerization, 1536-well; inhibition, % at 5 µM; actives 0.33% (n = 300,000);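 active = inhibition above the mean of all tested compounds plus 3 SD, set per screening campaign, cut at about 45% in these data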
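System: GST-tagged and Flag-tagged HCV core protein residues 1-106 / Input: core106 proteins, GST 13.5 nM and Flag 17 nM / Buffer or medium: KF-containing HEPES buffer, pH 7.45, DTT, CHAPS, BSA / Probe or stimulus: Eu-anti-GST and XL665-anti-Flag labelled anti-tag antibodies / Schedule: 4 h, 22.5 °C incubation / Technique: TR-FRET 671 and 617 nm emission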
UHRF1 binding: UHRF1 methyl-DNA binding inhibition; inhibition, % at 4.4 µM; actives 0.75% (n = 370,000); UHRF1 binding to methylated oligo, TR-FRET; Q96T88; AID 687016;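 also: UHRF1 SRA domain binding a hemimethylated CpG hairpin DNA probe; 0% = median of test compound wells and 100% = reference inhibitor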
TDP2 inh: TDP2 (human) inhibition, absorbance primary screen | recombinant TDP2, T5PNP hydrolysis, p-nitrophenol absorbance 415 nm | inhibition, % at 12.8 µM | actives 0.34% (n = 370,000) | AID 720702;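 active = inhibition above the mean of all tested compounds plus 3 SD, set per campaign, cut at about 25% in these data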;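 also: 0% = DMSO with enzyme and 100% = buffer with substrate but no TDP2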
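Incubation: 2 h at 37 °C; Test system: recombinant human TDP2; Quantity: enzyme 120 nM; Read-out basis: percent inhibition; Medium: 50 mM Tris-HCl pH 7.5 with Mg2+, KCl, DTT, BSA; Repeats: single replicate; Compound: 12.8 µM single point, 1% DMSO; Signal: epi absorbance; Reagent: 5 mM T5PNP chromogenic substrate; Benchmarks: no-enzyme high, DMSO-plus-enzyme low.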
LEDGF integ inh: blocks HIV-1 LEDGF/p75-dependent DNA integration. inhibition, % at 3.7 µM. AID 743269. actives 0.64% (n = 370,000). TR-FRET IN-LEDGF/p75 DNA integration, Eu/Cy5;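 active = inhibition above the screen-wide mean plus 3 SD, cut at about 13% in these data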;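 also: signal is the Cy5 over europium emission ratio at 671 and 618 nm; 0% = plate median of compound wells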
MBD2 DNA inh: MBD2-methylated oligo binding inhibition; Q9UBB5; TR-FRET, MBD2 binding to methylated oligonucleotide; inhibition, % at 4.4 µM; actives 0.31% (n = 370,000); AID 686964; in the data active = inhibition above about 13%
Target sequence (Q9UBB5 whole entry, looked up): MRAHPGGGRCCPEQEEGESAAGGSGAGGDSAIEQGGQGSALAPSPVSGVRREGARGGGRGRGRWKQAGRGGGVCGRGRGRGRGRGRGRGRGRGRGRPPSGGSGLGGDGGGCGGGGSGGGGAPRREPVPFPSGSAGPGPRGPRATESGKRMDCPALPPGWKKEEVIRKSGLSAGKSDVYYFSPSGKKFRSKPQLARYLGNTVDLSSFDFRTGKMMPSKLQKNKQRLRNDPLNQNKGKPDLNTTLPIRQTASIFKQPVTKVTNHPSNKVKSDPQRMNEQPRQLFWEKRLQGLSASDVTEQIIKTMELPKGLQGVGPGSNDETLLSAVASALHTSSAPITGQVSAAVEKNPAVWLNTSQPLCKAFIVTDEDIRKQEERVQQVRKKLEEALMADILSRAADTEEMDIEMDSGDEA
UHRF1 ctr MBD2: inhibits human UHRF1 binding to methylated oligonucleotide, MBD2 counter-screen; inhibition, % at 4.4 µM; actives 25% (n = 1,000); TR-FRET; shares compounds with MBD2 DNA inh;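 also: UHRF1 SRA domain binding a labeled hemimethylated CpG hairpin DNA; 0% = vehicle only and 100% = reference inhibitor with vehicle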
MBD2 DBD conf: MBD2-DBD methyl-DNA binding inhibition, TR-FRET confirmation; shares compounds with MBD2 DNA inh; TR-FRET MBD2-DBD binding to methylated oligonucleotide; inhibition, % at 4.4 µM; actives 26% (n = 1,000); AID 720531; in the data active = inhibition above about 14%
* = called active by the depositor; nt = no result given. Rule as the data show it, unless noted: active = inhibition above about 21%; inactive = the rest.

SMILES	core dimer inh	UHRF1 binding	TDP2 inh	LEDGF integ inh	MBD2 DNA inh	UHRF1 ctr MBD2	MBD2 DBD conf
Cc1cccc(CN2CCN(C3CN(Cc4cn(Cc5cccc(C(F)(F)F)c5)nn4)S(=O)(=O)C3)CC2)c1 (configuration not stated)	nt	18	8	3	14*	7	11
Cc1ccc(C)c2nc(Cl)c(C#N)cc12	-18	2	1	-5	14*	3	4
COC(CNC(=O)c1cn(C)c2ccc(S(=O)(=O)N(C)C3CCCCC3)cc2c1=O)OC	2	1	13	3	26*	2	1
O=C(O)c1ccc(-n2cccc2/C=N\NC(=O)c2cc3cc(Br)ccc3o2)cc1	11	62*	0	7	33*	66*	41*
Cc1ccc(Cc2c(-c3ccc(Cl)cc3)nc3c(C)cc(Br)cn23)cc1	nt	4	14	6	-4	nt	nt
COc1ccc(S(=O)(=O)N2CCN(C(=O)C3COc4ccccc4O3)CC2)cc1 (configuration not stated)	nt	29*	-5	-4	26*	75*	70*
Cc1ccc(NC(=O)CCCCCC2NC(=O)NC2C)cc1 (configuration not stated)	2	nt	nt	nt	nt	nt	nt
c1ccc(Oc2ncnc3ccccc23)cc1	nt	0	-4	-6	21*	2	2
C#CCNC(=O)C[C@H]1C[C@@]2(C(=O)OC)C(=C[C@H](C3CCCC3)O[C@@H]2C)N(CCc2ccc(OC)c(OC)c2)C1=O	nt	-1	-4	-4	-1	nt	nt
O=C1c2ccccc2-c2cccnc21	-7	-11	-13	2	16*	2	-5
CCc1cccc(NC(=O)CNC(=O)N2CC(=O)Nc3ccccc32)c1	5	0	-6	1	14*	4	3
Cc1ccc(S(=O)(=O)NNC(=O)c2ccncc2)cc1	-6	5	2	-4	23*	10	6
Cc1ccc(NC(=O)CN2C(=O)S/C(=C\c3ccc(-c4cccc(C(=O)O)c4C)o3)C2=O)cc1	-1	nt	nt	nt	nt	nt	nt
C[N+]1(CC(=O)NNc2c3ccccc3nc3ccccc23)CCOCC1	-17	29*	-17	1	40*	34*	31*
CC(C)c1ccc(NC2=NCC(=O)N2Cc2cccs2)cc1	-8	-2	-3	-5	-2	nt	nt
COc1ccc(N(C)S(=O)(=O)c2cccc(C(=O)Nc3nc(C)c(C(C)=O)s3)c2)cc1	nt	17	-6	1	15*	6	4
C=CS(=O)(=O)N(Cc1nnn(Cc2ccccc2)c1Br)[C@@H](CC(C)C)C(=O)OC	nt	2	8	4	2	nt	nt
CCCc1nnc(NC(=O)CCC(=O)N2CCN(c3ccccn3)CC2)s1	2	19	-8	0	14*	8	4
CCCCNC(=O)C[C@H]1C[C@@]2(C(=O)OC)C(=C[C@H](C3CCCC3)O[C@@H]2C)N(Cc2cccc3ccccc23)C1=O	nt	-1	-12	0	-7	nt	nt
Clc1ccc(-c2ccc(C=Nc3ccc(N4CCOCC4)cc3)o2)c(Cl)c1	3	1	11	13	0	nt	nt
CCCCn1c(N)c(N(CCOC)C(=O)CSc2ccccc2C)c(=O)[nH]c1=O	2	-3	9	9	-5	nt	nt
C=CCNC(=O)Nc1ccc2c(c1)[C@]1(CC(=O)N(CC(C)C)C1c1ccccc1)C(=O)N2C (some centres not stated)	nt	-2	0	1	-5	nt	nt
COC(=O)c1ccccc1-c1ccc(/C=C2\C(=O)N(c3ccccc3)N=C2c2ccccc2)o1	3	-5	1	-1	-4	nt	nt
CCC(C#Cc1ccccc1)NCc1ccc(OC)cc1OC (configuration not stated)	nt	1	-16	7	0	nt	nt
COc1ccc(CN2CCN(Cc3ccc(C)cc3)CC2)c(OC)c1	-3	1	12	-1	32*	4	3
SMILES	core dimer inh	UHRF1 binding	TDP2 inh	LEDGF integ inh	MBD2 DNA inh	UHRF1 ctr MBD2	MBD2 DBD conf
COc1ccc2nc(N=Nc3ccc(N(C)C)cc3)sc2c1	nt	-2	13	-4	-5	nt	nt
C=CCN1[C@@H](Cc2ccccc2)COc2cccc(N3CCCC3)c2S1(=O)=O	nt	4	-7	-3	4	nt	nt
Cc1cccc(N(CC(=O)NC2CCCC2)C(=O)c2nsc(Cl)c2Cl)c1C	4	0	2	3	-3	nt	nt
Cc1cccc(C=CC(=O)c2ccccc2)c1	nt	0	4	3	8	nt	nt
c1nc(NCC2CCCCO2)c2cc(-c3ccc4c(c3)OCO4)ccc2n1 (configuration not stated)	nt	0	8	-2	4	nt	nt
O=C(NC1CCC1)c1ccc(C#Cc2cccc(F)c2)nc1	nt	17	3	7	17*	14	10
C[C@H](O)[C@@H]1C(=O)N2CCc3c([nH]c4cccc(-c5ccccc5)c34)[C@@H]2C[C@@H]1N(C)C(=O)c1ccco1	nt	0	2	-1	-2	nt	nt
COc1cc(OC)cc(-c2sc3ccc(OC)cc3c2C#CC2(N)CCCCC2)c1	nt	29*	8	9	14*	3	7
O=C(c1ccncc1)N1CCC(Oc2cccnc2)CC1	nt	6	-11	3	-3	nt	nt
CCN(Cc1ccccc1)S(=O)(=O)c1c(C)[nH]c(C)c1C(=O)N1CCCCC1	1	0	6	-1	14*	2	5
Cc1cc(C)n(C(=O)/C(C#N)=C/N(C)C)n1	-7	5	5	2	39*	4	5
CCC(=O)c1ccc(OCC(=O)NCc2ccccc2CN2CCCC2)cc1	nt	1	-4	5	35*	6	3
Cc1ccc(Br)cc1S(=O)(=O)Nc1cccnc1	nt	36*	9	11	18*	2	4
O=C(Nc1c(-c2ccccc2)[nH][nH]c1=O)c1ccc(-c2ccccc2)cc1	nt	-6	6	-2	4	nt	nt
N#Cc1cccc(NC(=O)c2cc(C3CCCCN3C(=O)c3ccc4c(c3)CCO4)on2)c1 (configuration not stated)	nt	12	-3	-1	53*	4	3
O=C(COC(=O)C1CC1)NC(=O)c1ccccc1	nt	23*	-22	7	16*	6	2
Cc1ccc(S(=O)(=O)NCC2CN(S(=O)(=O)c3ccc(C)cc3)c3ccccc3C(=O)N2c2ccc(F)cc2)cc1 (configuration not stated)	nt	12	-11	7	-1	nt	nt
COC(=O)[C@]12C[C@H](CC(=O)N3CCN(C(=O)c4ccco4)CC3)C(=O)N(Cc3ccccc3)C1=C[C@H](C1CCCC1)O[C@@H]2C	nt	-2	-15	7	-8	nt	nt
CN(CCOC(=O)c1cccs1)C1CN(Cc2cn(Cc3ccccc3Cl)nn2)S(=O)(=O)C1 (configuration not stated)	nt	6	-2	-1	7	nt	nt
O=C(OC12CCCN(C1)/C(=C/c1ccc(Cl)cc1)C2)c1cccc(F)c1 (configuration not stated)	nt	-1	2	3	-6	nt	nt

Source: PubChem
